Screening data from PubChem.
TNF death inh: inhibitors of TNF-alpha induced necroptosis in Jurkat FADD-/- cells | actives 0.068% (n = 220,000) | Jurkat FADD-/- TNF necroptosis rescue, ATP luminescence, 24 h; 0 = TNF only, 100 = no-TNF cells | activation (protection from cell death), % at 10 µM;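 active means activation, meaning protection from cell death, of at least 50% relative to plate controls; inactive means activation below 50%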;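 further: necroptosis triggered by 40 ng/mL TNF-alpha added together with compound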
Pf gamet viab: kills late stage P. falciparum gametocytes; P. falciparum stage V gametocytes, ATP luminescence, 24 h; actives 0.065% (n = 150,000); inhibition, % at 10.9 µM;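 active means inhibition above the mean plus 3 SD of compounds within the control limits, set per campaign, cut at about 38% in these data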;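 further: 0% = DMSO wells and 100% = medium only without gametocytes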
zVAD death inh: blocks zVAD induced death of L929 cells; actives 0.38% (n = 220,000); AID 1377; L929 zVAD necroptosis rescue, ATP luminescence, 24 h; with zVAD 60 µM; viability rescue, % at 10 µM;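 active means activation, scaled between plate controls, above about 75%, limit read from the data; inactive means activation under that limit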;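 further: 0% = zVAD with DMSO and 100% = DMSO alone without zVAD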
Mdm2 ligase inh: blocks human Mdm2 ubiquitin ligase activity; AID 1230; actives 0.11% (n = 210,000); Q00987; signal enhancement, % at 5 µM; cell-based MDM2 ubiquitination luciferase reporter, 2 h; 0 = plate control, 100 = twice control, blank-subtracted;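 active means signal enhancement of 30% or more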;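 further: luminescence tracks abundance of the self-degrading MDM2-luciferase fusion protein; higher signal means inhibition of MDM2 E3 ligase activity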
Target sequence (Q00987 whole entry, looked up, the tested form may be a part): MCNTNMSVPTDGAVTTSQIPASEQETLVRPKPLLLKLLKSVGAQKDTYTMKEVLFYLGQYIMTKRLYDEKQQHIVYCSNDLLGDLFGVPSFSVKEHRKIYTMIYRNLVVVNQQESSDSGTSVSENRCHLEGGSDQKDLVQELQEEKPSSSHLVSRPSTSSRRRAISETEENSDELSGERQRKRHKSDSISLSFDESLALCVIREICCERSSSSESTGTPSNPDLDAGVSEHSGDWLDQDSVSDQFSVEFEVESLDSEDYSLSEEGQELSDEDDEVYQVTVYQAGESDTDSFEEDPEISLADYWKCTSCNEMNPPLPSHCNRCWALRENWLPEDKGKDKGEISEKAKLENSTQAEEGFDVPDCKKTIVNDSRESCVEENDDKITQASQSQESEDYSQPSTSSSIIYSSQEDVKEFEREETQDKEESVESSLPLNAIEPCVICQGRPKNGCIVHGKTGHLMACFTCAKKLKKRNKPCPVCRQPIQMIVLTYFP
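Assay system: stable mammalian line carrying autodegrading MDM2–luciferase fusion reporter; Input: 2000 cells in each well; Compound dosing: single-point 5 µM; Schedule: 2 h compound exposure at 37 °C; Signal: SteadyLite luciferase luminescence after 15 min room-temperature reagent incubation; Evaluation: % luminescence enhancement versus blank-corrected plate control mean; Benchmarks: plate controls and plate blanks.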
Wee1 stabilizer: human Wee1 degradation inhibition, primary screen | actives 1.2% (n = 220,000) | HeLa Luc-Wee1K328M stability, luciferase luminescence; 100% = proteasome inhibitor MG132 effect | P30291 | reporter increase, % at 5 µM;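 active means activation above the mean of all tested compounds plus 3 SD, set per screening run, cut at about 8.8% in these data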;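 further: cells exposed to compound for 20 h before luminescence read; 0% = DMSO alone and 100% = MG132 at 30 µM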
zVAD death conf: confirmed blocker of zVAD induced death in L929 cells; L929 zVAD-induced necroptosis rescue, ATP luminescence, 24 h; shares compounds with zVAD death inh; actives 16% (n = 760); activation (protection from necroptosis), % at 10 µM;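 active means mean protection from necroptosis of at least 50% over duplicate tests; inactive means mean protection below 50%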;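 further: 0% = cells with zVAD alone and 100% = vehicle cells without zVAD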
* hit, by the source's call; . = no result shown. Rows were chosen to be rich in hits. Some 1.6% of all compounds tested hit in one or more screens of this group.

SMILES	TNF death inh	Pf gamet viab	zVAD death inh	Mdm2 ligase inh	Wee1 stabilizer	zVAD death conf
Cc1ccc(S(=O)(=O)CC(CN2CCCCC2)N2CCCCC2)cc1 (centres undefined)	10	-8	81*	-12	-4	22
Nc1nnnn1/N=C/C=C/c1ccccc1	0	-34	1	-6	0	.
O=C(Cn1nnc(-c2ccccc2NC(=O)c2cccs2)n1)Nc1ccccc1	-10	.	2	-12	-1	.
Cc1cccc(OCC(=O)Nc2ccccc2-c2ccccc2)c1	1	.	75*	10	0	1
COc1cc(C)c(S(=O)(=O)N2CCCC2)cc1C(C)C	-2	-3	0	0	-2	.
CCCN(CCC)CCCNC(=O)c1cc2c(=O)n(C)c3ccccc3c2n1C	3	.	79*	-18	0	36
CN(Cc1cc2ccccc2[nH]c1=O)S(=O)(=O)c1ccccc1	-1	10	1	-6	7	.
Cc1cc(C)n2nc(-c3cccnc3)nc2n1	-1	0	0	11	-1	.
Cc1ccc(S(=O)(=O)NC(=NC(C)C(=O)O)c2ccccc2)cc1 (centres undefined)	-1	.	0	-16	-2	.
COc1cc(/C=C2\Oc3cc(O)ccc3C2=O)ccc1O	-3	.	76*	-21	.	27
CCOC(=O)c1ccc2[nH]c3c(c2c1)CCCC3O (centres undefined)	7	.	76*	13	-1	41
Cn1c(C(=O)NCCCN2CCCCCC2)cc2c(=O)n(C)c3ccccc3c21	3	.	83*	-11	0	39
Cc1ccc(CN2CCS(=O)(=O)CC2)o1	14	.	83*	-6	-4	5
Cc1cc(N2CCCCC2)nc2ccccc12	2	.	0	-7	2	.
Cc1cccc(NC(=O)c2ccco2)c1C(=O)O	1	-15	0	-12	-2	.
COC(=O)C1=C(C)N(C)C(=S)NC1c1ccc(Cl)cc1 (centres undefined)	2	.	0	0	2	.
O=C1CC(/C=C/c2ccccc2)=Nc2ccccc2N1	3	.	0	1	1	.
CCOC(=O)C1(Cc2cccc(F)c2)CCN(Cc2cn(CC)nc2C)CC1	1	.	-1	-15	-1	.
Oc1ccccc1N=Cc1sc2ccccc2c1Cl	5	-6	86*	-10	0	3
COc1ccccc1CC(=O)Nc1cccc(C(=O)Nc2nccs2)c1	11	6	3	-11	-2	.
CC(C)NC(=O)Cn1cc(C(=O)C2CC2)c2ccccc21	0	4	3	-8	1	.
CN(CC(=O)NC1CCCc2ccccc21)C1CCCCC1 (centres undefined)	1	.	3	-17	5	.
O=C(N=C1N=C2C=CC(Br)=CN2Cc2ccccc21)c1ccc([N+](=O)[O-])cc1[N+](=O)[O-]	-4	-22	2	-19	11*	.
CCn1cc(C(=O)N2CCCCC2)c(=O)c2cc(S(=O)(=O)N3CCC(C)CC3)ccc21	-1	8	0	-8	-2	.
O=C(CSc1nnc(NC2CCCCC2)s1)Nc1ccc2c(c1)C(=O)c1ccccc1C2=O	12	4	80*	-12	1	90*
SMILES	TNF death inh	Pf gamet viab	zVAD death inh	Mdm2 ligase inh	Wee1 stabilizer	zVAD death conf
CC(=O)c1ccc(NC(=O)c2noc3c2CCCCC3)cc1	-1	.	0	-8	7	.
O=C(Nc1ncc2c(n1)-c1ccccc1CC2)C1CC1	-4	30	76*	-14	-2	2
CCC(=O)Oc1ccc(-c2cnc3ccccc3n2)cc1	-3	18	89*	-22	2	39
O=C(CCl)N(c1ccccc1)C1CCCCC1	-20	-4	78*	-38	-1	66*
CCOC(=O)c1nnn(-c2nonc2N)c1-c1ccc(C)cc1	0	.	0	-9	1	.
COc1ccc(NC(=O)C2CCCN(c3cc(C)nc4ncnn34)C2)cc1 (centres undefined)	0	-14	3	8	2	.
Cc1ccc2c(c1)C(=C(C#N)C#N)C(=O)N2CCN1CCOCC1	1	5	89*	-5	-3	1
COc1ccccc1NC(=O)CSc1nnc(C2CCCCC2)o1	3	-6	4	-17	6	.
O=C(Nc1nccs1)c1cccc(NC(=O)C(F)(F)F)c1	15	9	97*	-7	-1	47
COc1ccc(NC(=O)CCn2nnc(-c3ccc(C)cc3)n2)cc1OC	2	.	7	-8	0	.
N#Cc1cccc(NCC(=O)Nc2ccc3c(c2)OCCO3)c1	2	-14	77*	-24	9	2
CCOC(=O)c1[nH]c2ccccc2c1NC(=S)Nc1ccccc1	-2	.	20	.	0	.
Cn1c(=O)cc(SCC(=O)Nc2ccccn2)c2ccccc21	11	.	81*	-4	3	2
Cc1ccc2nc(=O)c(NNc3ccccc3)cnc2c1	0	.	.	-6	4	.
Cc1cc(OCCCCN2C(=O)NC(C)(C)C2=O)ccc1[N+](=O)[O-]	1	12	1	-10	2	.
O=C(OCc1nnc(-c2ccccc2)o1)c1ccccc1	1	13	4	-8	-3	.
CCOc1cc(/C=C(\C#N)c2[nH]nc(N)c2C#N)ccc1O	2	11	81*	-17	-3	39
COc1ccccc1N1CCN(c2cnccn2)CC1	0	0	0	-5	3	.
COc1ccc(S(=O)(=O)N(CC(=O)Nc2ccc(S(=O)(=O)N3CCOCC3)cc2)c2ccccc2)cc1	-2	.	0	-12	-1	.
c1nc(N2CCC3(CC2)OCCO3)c2c3c(sc2n1)CCCC3	-1	2	0	-25	-2	.
COc1ccc(/C=N/Nc2nc3ccccc3s2)cc1O	59*	-1	79*	.	7	76*
Nc1[nH]nc2ncc3cc4ccccc4nc3c12	-3	-17	82*	0	-2	37
NS(=O)(=O)c1ccc(N/C=C/C(=O)c2ccc(Br)cc2)cc1	-1	17	76*	-9	0	16
COc1ccc(C2=NCN(c3ccc(C)cc3)C(=S)N2)cc1	-1	.	0	-10	2	.
COc1ccc(/C=C2\N=C(SC)NC2=O)cc1	64*	.	91*	-10	2	77*
COc1ccccc1C(=O)n1nc(-c2cccnc2)nc1NCc1ccccc1	1	10	77*	-3	-2	16
NC(=O)CSc1nnc(-c2ccncc2)n1CCc1ccccc1	0	-2	0	-6	1	.
CCOC(=O)N/N=C\c1cccc(OC)c1	-1	-9	3	-1	1	.
